Screening results: PubChem BioAssay, Sanford-Burnham Center for Chemical Genomics
An excerpt weighted towards active compounds, which were near 1.7% of everything screened.
LMPTP block – LMPTP phosphatase inhibitors, primary screen, biochemical, fluorescence intensity, uHTS; Low molecular weight phosphotyrosine protein phosphatase (Homo sapiens), P24666; recombinant LMPTP-A, OMFP fluorogenic substrate; inhibition, % at 20 µM; actives 0.22% (n = 360,000);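 active means compounds that cut the enzyme signal by at least half of the control window in the single-dose screen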;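 further: plate controls were DMSO wells with enzyme plus substrate for no effect and substrate without enzyme for full effect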
Target sequence (P24666 whole entry, looked up): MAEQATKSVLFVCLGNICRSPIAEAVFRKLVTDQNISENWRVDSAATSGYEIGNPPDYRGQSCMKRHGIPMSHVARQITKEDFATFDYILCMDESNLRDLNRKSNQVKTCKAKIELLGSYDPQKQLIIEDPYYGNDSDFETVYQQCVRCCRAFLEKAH
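Test system – LMPTP-A enzyme · Amount – LMPTP-A at 0.625 nM final in the reaction · Buffer or medium – Bis-Tris pH 6.0, DTT, detergent · Reagent – OMFP 400 µM · Doses – single 20 µM dose · Schedule – reaction 50 min, room temperature, dark · Detection – fluorescence intensity of OMFP turnover product · Evaluation – percent inhibition versus substrate-only and uninhibited controls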
SUMO1-SIM PPI – modulators of SUMO1 protein-protein interactions, primary screen, biochemical, uHTS; inhibition, % at 20 µM; Small ubiquitin-related modifier 1 (Homo sapiens), P63165; actives 0.33% (n = 360,000); SUMO1 binding to a labelled peptide, TR-FRET, 1 h; in the data active means inhibition above about 37%
Target sequence (P63165 whole entry, looked up): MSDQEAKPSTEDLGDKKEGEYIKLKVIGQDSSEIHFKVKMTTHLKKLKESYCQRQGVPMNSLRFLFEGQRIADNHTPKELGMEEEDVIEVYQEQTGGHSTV
Scp-1 inhibitor – Scp-1 phosphatase inhibitors, primary screen, biochemical, colorimetric, uHTS; Recombinant Scp1, phosphopeptide, malachite green phosphate absorbance; Carboxy-terminal domain RNA polymerase II polypeptide A small phosphatase 1 (Homo …; inhibition, % at 20 µM; AID 493091, 2011; actives 0.88% (n = 340,000);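 active means inhibition above about 50% at 20 µM, limit read from the data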;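 further: plate controls were DMSO wells with enzyme for no effect and wells lacking enzyme for full effect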
Target sequence (Q9GZU7 76-261 limits assumed): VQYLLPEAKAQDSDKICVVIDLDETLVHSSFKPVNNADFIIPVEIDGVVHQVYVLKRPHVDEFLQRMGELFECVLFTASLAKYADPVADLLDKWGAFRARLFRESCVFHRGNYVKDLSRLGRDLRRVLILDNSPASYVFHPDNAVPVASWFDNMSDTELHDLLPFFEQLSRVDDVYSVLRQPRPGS
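Material – SCP-1 phosphatase catalytic domain, residues 76-261 · Buffer or medium – Acidic Tris acetate buffer with magnesium and detergent · Also added – Phospho 17-mer peptide substrate · Compound – single 20 µM dose, 1% DMSO · Times – 45 min room-temperature reaction, 5 min colour, 30 min stabiliser · Technique – Phosphate-binding colour reagent, absorbance read at 630 nm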
DNMT1 block – human DNMT1 methyltransferase inhibitors, primary screen, biochemical, molecular beacon, fluorescence, HinP1I cleavage, uHTS. DNA (cytosine-5)-methyltransferase 1 (Homo sapiens), P26358. inhibition (reported as % activation of signal), % at 10 µM. actives 0.83% (n = 360,000). AID 588458, 2011; in the data active means inhibition above about 50%
STEP block – STEP phosphatase inhibitors, primary screen, biochemical, fluorescence intensity, uHTS; Tyrosine-protein phosphatase non-receptor type 5 (Homo sapiens), P54829; recombinant STEP, OMFP fluorogenic substrate; inhibition, % at 20 µM; actives 0.25% (n = 360,000); AID 588621, 2011;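 active means inhibition at 20 µM, scaled per plate between control wells, above about 37%, limit read from the data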;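 further: 0% = DMSO with enzyme and substrate and 100% = substrate only without enzyme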
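Test system: STEP tyrosine phosphatase / Reagent: OMFP at 25 µM / Doses: 20 µM, 1% DMSO / Read-out: percent inhibition scaled to no-enzyme and uninhibited-enzyme controls, plate-pattern corrected / Detection: FITC-channel fluorescence of OMFP product / Medium: Bis-Tris buffer pH 6.0, 2.5 mM DTT, 0.005% Tween 20 / Schedule: 20 min at room temperature, dark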
Active calls of the source: *; . = not tested or not shown.

SMILES | LMPTP block | SUMO1-SIM PPI | Scp-1 inhibitor | DNMT1 block | STEP block
CCOC(=O)C1=C(C)c2ccccc2OC1(CC)C(=O)OCC (centres undefined) | 0.4 | -1.8 | -6.6 | 0.1 | -0.2
COc1cccc(/C=N/Nc2nn3cnnc3c3ccccc23)c1O | 2.9 | 3.0 | 4.1 | 4.7 | 1.2
N#C/C(C(=O)NCCc1ccccc1)=C1/N=C(NC(=O)c2cccs2)c2ccccc21 | -0.1 | 48.2* | -7.3 | 16.3 | 2.0
NS(=O)(=O)c1ccc(CCNC(=O)c2ccc(Cl)s2)cc1 | -0.3 | -1.5 | -4.7 | 1.3 | -1.0
CCC(=O)Nc1ccc(C(=O)COC(=O)c2nc3nccc(C)n3n2)cc1 | 46.2 | 24.9 | 71.8* | 109.5* | 5.4
Cc1ccccc1Cn1ccc(NC(=O)c2cc3ncc(Br)cn3n2)n1 | -0.8 | -4.6 | -5.6 | 0.1 | -2.7
Cc1cc(N2CCN(c3ccc([N+](=O)[O-])c4cccnc34)CC2)c2ccccc2n1 | 96.8* | 5.5 | -13.0 | -30.6 | 11.3
Cn1nnnc1Sc1ncnc2scc(-c3ccc([N+](=O)[O-])cc3)c12 | -0.8 | -28.8 | -3.0 | 10.4 | 0.3
O=C(c1ccc(-c2nnc(Nc3cccc(Cl)c3)c3ccccc23)cc1)N1C[C@H]2C[C@H](C1)c1cccc(=O)n1C2 | 20.3 | 6.8 | 3.0 | 74.0* | 2.4
CC(C)n1nnc(-c2ccc(OCc3ccccc3F)cc2)n1 | 2.4 | 1.6 | 58.3* | -3.4 | 1.0
C#CCOCCOCCOCCNc1nc(N2CCN(C(=O)CCCCCCCCCCNC(=O)[C@H]([C@@H](C)CC)n3cc(CCCCCN)nn3)CC2)nc(N2CCN(C(=O)CCCCCCCCCCNC(=O)[C@H]([C@@H](C)CC)n3cc(CCCCN=C(N)N)nn3)CC2)n1 | 2.6 | 78.6* | . | -129.7 | 4.9
COc1cc2c(O)cc(C(=O)O)c(-c3cc(OC)c(OC)c(OC)c3)c2cc1OC | -1.3 | 3.3 | -2.2 | 0.9 | -0.6
COCCNC(=O)C1(C)CCCN(C(=O)c2cc(C)on2)C1 (centres undefined) | -0.6 | 0.8 | . | 2.6 | -3.2
CCC(CO)Oc1cc(NC(=O)c2ccc(N)cc2)c2ncn(C(C)C)c2c1 (centres undefined) | 2.0 | 101.5* | 5.4 | -6.7 | -1.7
Cc1cnc(CN(C)C(=O)C2CCC(=O)N(CCc3ccc(Cl)cc3)C2)[nH]1 (centres undefined) | -2.7 | 40.3* | . | 4.9 | -3.3
CCOC(=O)[C@]12CCC=C1N(Cc1ccc(Cl)cc1Cl)C(=O)[C@H](CC(=O)N1CCN(C(=O)c3ccco3)CC1)C2 | 0.1 | 8.0 | . | . | .
COc1ccc(OCC(=O)Nc2nnc(S(=O)(=O)N3CCCCCC3)s2)cc1 | -0.7 | 11.2 | -12.2 | 2.9 | -1.5
CCOC(=O)C1=CN(Cc2ccco2)S(=O)(=O)NC1c1ccc(F)c(Cl)c1 (centres undefined) | 0.9 | 4.9 | -1.3 | 3.2 | 0.0
Oc1[nH]c2ccccc2c1N=Nc1nc2ccccc2s1 | 15.0 | -41.8 | 30.7 | 1.6 | 1.0
CSCCOC(=O)c1[nH]c2c(c1C)C(=O)CC(c1ccco1)C2 (centres undefined) | 22.1 | 4.3 | 75.1* | 28.6 | 0.0
CCCCCCCCCCCC1=C(O)C(=O)C=C(O)C1=O | 71.2* | 10.9 | 33.9 | 30.8 | 11.8
COc1cccc2cc(C(=O)N3CCN(C(=O)c4ccco4)CC3)c(=O)oc12 | -1.3 | 3.7 | -1.1 | 3.4 | -1.6
CCn1cc(C(=O)O)c(=O)c2cc(F)c(N3CCN(C(=S)NC(=O)c4cccc(C)c4)CC3)cc21 | 60.3* | 4.8 | -12.3 | -2.6 | 2.5
COC(=O)c1cc(C(=O)OC)cc(-n2c(C)cc(C=O)c2C)c1 | 0.1 | 1.7 | -6.2 | -2.0 | -3.5
CCc1ccc(N=C2NC(=O)/C(=C/c3cc(OC)c(OC)c(OC)c3)S2)cc1 | 1.1 | 20.2 | -2.8 | 2.0 | 1.4
SMILES | LMPTP block | SUMO1-SIM PPI | Scp-1 inhibitor | DNMT1 block | STEP block
O=C1C=C(c2ccc3cc[nH]c3c2)C[C@@H](c2ccc3c(c2)OCO3)C1 | 5.0 | -7.5 | 67.1* | 11.5 | 0.0
O=C(/C=C/c1ccc(F)cc1)NC(=S)NNC(=O)c1cnccn1 | 0.1 | -3.3 | 68.8* | 3.5 | 3.2
COc1ccc(S(=O)(=O)NC(=O)C2(C)CCN2C(=O)C2CCCCC2)cc1OC (centres undefined) | -3.5 | 1.6 | . | -1.4 | 0.4
COc1cc(/C=C/C(=O)OCC(=O)Nc2c(C)n(C)n(-c3ccccc3)c2=O)cc(OC)c1OC | -0.8 | -5.7 | -4.3 | 4.6 | 0.9
CCCCCC(=O)Nc1nc(C)c(-c2csc(Nc3cc(OC)ccc3OC)n2)s1 | 2.2 | -1.1 | 4.0 | -38.1 | 0.7
CCc1ccccc1NC(=O)CN1CCN(C(=O)CNC(=O)c2ccc(N3CCCC3=O)cc2)CC1 | -1.9 | 0.7 | -4.6 | 0.3 | -0.5
O=C(COC(=O)c1ccco1)Nc1ccc2[nH]c(=O)[nH]c2c1 | -0.3 | 50.6* | -5.0 | 1.1 | -3.3
CC(=O)c1c(C)[nH]c(C(=O)OCC(=O)Nc2ccc3[nH]c(=O)[nH]c3c2)c1C | 0.4 | 60.8* | -6.9 | -13.4 | 0.0
CN(Cc1cnccn1)C(=O)C1CCC(=O)N(CCc2ccc(Cl)cc2)C1 (centres undefined) | -1.4 | -4.2 | -11.7 | 2.1 | -0.6
CCCCCCNC(=O)N[C@@H](C(=O)NCCC[C@H]1CN2C(=NC[C@@H]2Cc2ccccc2)N1CCc1cccc(OC)c1)C(C)C | . | . | 92.0* | . | .
CCn1cc(C(=O)O)c(=O)c2cnc(N3CCN(C(=S)Nc4ccccc4Cl)CC3)nc21 | 51.4* | 8.0 | 2.5 | -0.1 | 4.8
O=C1C(=O)c2cccnc2-c2ncccc21 | 55.8* | 39.1 | . | 112.0* | 6.8
COc1ccccc1Cc1c(-c2ccco2)nc2c(C)cc(Br)cn12 | 1.5 | 6.2 | . | 62.1* | 2.3
COC(=O)[C@]12CCCCC=C1N(Cc1ccc(Cl)cc1Cl)C(=O)[C@H](CC(=O)NCCCN1CCCC1=O)C2 | -1.8 | -0.1 | . | . | .
COc1cc(NC(=O)CSCC(=O)Nc2cccc(C(F)(F)F)c2)c(Cl)cc1Cl | 1.8 | 44.3* | -14.9 | -2.7 | 0.1
Cc1ccc(NC(=O)c2ccc(S(=O)(=O)N3CCCC3)cc2)cc1 | 0.7 | 2.0 | -4.1 | 3.4 | -4.7
COc1ccccc1C(=O)Nc1ccc2c(c1)nc1n2CCN(C2CCCCC2)C1 | 20.6 | 2.7 | -3.1 | 60.2* | 1.7
CS(=O)(=O)c1ccc(C(=O)OCC(=O)N2CCCc3ccccc32)cc1 | -0.3 | 4.9 | -0.8 | 2.8 | -4.9
